Laboratory results published in PMC4203403 (Journal of Medicinal Chemistry, 2014).
Like-named read-outs stand apart in the source and are kept apart here.

What was measured:
[1] = target: T1, CB1 receptor (Homo sapiens, UniProt P21554); test: ERK1/2 phosphorylation immunoblotting in HEK293 cells expressing CB1; assay type: cell-based; conditions: for pertussis toxin (PTX) sensitivity of induced ERK1/2 phosphorylation: PTX pretreatment; for pertussis toxin (PTX) sensitivity of induced ERK1/2 phosphorylation / effect of β-arrestin 1 knockdown on induced ERK1/2 phosphorylation: result in words; for effect of β-arrestin 1 knockdown on induced ERK1/2 phosphorylation: siRNA targeting β-arrestin 1; for modulator concentration at which ERK1/2 phosphorylation reached a plateau: in the presence of 0.2 μM CP55,940, 5 min
[2] = target: T1, CB1 receptor; conditions: [3H]CP55,940 as orthosteric ligand; given for comparison; cited from earlier work
[3] = target: T1, CB1 receptor; test: Radioligand binding assay with [3H]CP55,940; conditions: for α: binding cooperativity factor: [3H]CP55,940 as orthosteric ligand, ND = no detectable modulation of [3H]CP55,940 binding using up to 32 μM
Outline: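 CB1 was transiently expressed in HEK293 cells by calcium phosphate transfection, and membranes were harvested 24 h later. […] Nonspecific binding was measured with 1 μM CP55,940. Read-out was GF/C filtration and scintillation counting. Run in duplicate, ≥3 experiments; KB and α fitted by nonlinear regression.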

[4] = target: T1, CB1 receptor; test: CP55,940-induced [35S]GTPγS binding assay, HEK293 cell membranes expressing CB1; assay type: biochemical; conditions: result in words

T1 sequence (P21554 whole entry): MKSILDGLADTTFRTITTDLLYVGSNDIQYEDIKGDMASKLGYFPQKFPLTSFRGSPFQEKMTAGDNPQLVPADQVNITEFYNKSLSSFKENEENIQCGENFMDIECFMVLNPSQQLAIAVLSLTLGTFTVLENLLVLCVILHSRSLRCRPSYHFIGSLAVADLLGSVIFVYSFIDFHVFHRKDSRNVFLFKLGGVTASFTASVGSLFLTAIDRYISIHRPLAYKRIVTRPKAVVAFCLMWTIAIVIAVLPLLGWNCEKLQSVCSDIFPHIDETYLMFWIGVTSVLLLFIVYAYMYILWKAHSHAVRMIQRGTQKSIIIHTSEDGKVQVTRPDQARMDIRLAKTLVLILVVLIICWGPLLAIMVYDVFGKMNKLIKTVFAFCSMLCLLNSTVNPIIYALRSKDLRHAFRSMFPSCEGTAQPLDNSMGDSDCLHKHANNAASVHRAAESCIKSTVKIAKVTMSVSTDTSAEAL

CCCCCCC(C)(C)c1ccc([C@@H]2C[C@H](O)CC[C@H]2CCCO)c(O)c1 [CP55,940, 2-[(1R,2R,5R)-5-hydroxy-2-(3-hydroxypropyl)cyclohexyl]-5-(2-methyloctan-2-yl)phenol, reference compound]
pertussis toxin (PTX) sensitivity of induced ERK1/2 phosphorylation [1]: substantially attenuated by pertussis toxin (PTX) | effect of β-arrestin 1 knockdown on induced ERK1/2 phosphorylation [1]: not by β-arrestin knockdown

CCc1c(C(=O)NCCc2ccc(N3CCCCC3)cc2)[nH]c2ccc(Cl)cc12 [Compound 1, 5-Chloro-3-ethyl-N-(4-(piperidin-1-yl)phenethyl)-1H-indole-2-carboxamide]
α: binding cooperativity factor [2]: 6.9

CCCCCc1c(C(=O)NCCc2ccc(N3CCCCC3)cc2)[nH]c2ccc(Cl)cc12 [Compound 2, 5-chloro-3-pentyl-N-(4-(piperidin-1-yl)phenethyl)-1H-indole-2-carboxamide, reference compound]
modulator concentration at which ERK1/2 phosphorylation reached a plateau [1]: 10 µM | effect of β-arrestin 1 knockdown on induced ERK1/2 phosphorylation [1]: substantial inhibition of ERK1/2 phosphorylation | α: binding cooperativity factor [2]: 17.6

CCc1c(C(=O)NCCc2ccc(N(C)C)cc2)[nH]c2ccc(Cl)cc12 [Compound 4, 5-chloro-N-(4-(dimethylamino)phenethyl)-3-ethyl-1H-indole-2-carboxamide]
α: binding cooperativity factor [2]: 19.7

CCCCCc1c(C(=O)NCCc2ccc(N(C)C)cc2)[nH]c2ccc(Cl)cc12 [Compound 5, 5-chloro-N-(4-(dimethylamino)phenethyl)-3-pentyl-1H-indole-2-carboxamide]
α: binding cooperativity factor [2]: 16.5

CCCc1c(C(=O)NCCc2ccc(N3CCCCC3)cc2)[nH]c2ccc(Cl)cc12 [Compound 12a, 5-Chloro-N-(4-(piperidin-1-yl)phenethyl)-3-propyl-1H-indole-2-carboxamide]
α: binding cooperativity factor [3]: 26.7

CCCc1c(C(=O)NCCc2ccc(N(C)C)cc2)[nH]c2ccc(Cl)cc12 [Compound 12d, 5-Chloro-N-(4-(dimethylamino)phenethyl)-3-propyl-1H-indole-2-carboxamide]
α: binding cooperativity factor [3]: 24.5 | modulator concentration at which ERK1/2 phosphorylation reached a plateau [1]: 5 µM | effect of β-arrestin 1 knockdown on induced ERK1/2 phosphorylation [1]: substantial inhibition of ERK1/2 phosphorylation | effect on CP55,940-induced G-protein coupling activity (GTPγS binding) [4]: concentration-dependent inhibition of agonist-induced GTPγS binding

CCCCc1c(C(=O)NCCc2ccc(N(C)C)cc2)[nH]c2ccc(Cl)cc12 [Compound 12e, 3-Butyl-5-chloro-N-(4-(dimethylamino)phenethyl)-1H-indole-2-carboxamide]
α: binding cooperativity factor [3]: 12.8

CCCCCCc1c(C(=O)NCCc2ccc(N(C)C)cc2)[nH]c2ccc(Cl)cc12 [Compound 12f, 5-Chloro-N-(4-(dimethylamino)phenethyl)-3-hexyl-1H-indole-2-carboxamide]
α: binding cooperativity factor [3]: 5.1 | pertussis toxin (PTX) sensitivity of induced ERK1/2 phosphorylation [1]: PTX insensitive | modulator concentration at which ERK1/2 phosphorylation reached a plateau [1]: 5 µM | effect of β-arrestin 1 knockdown on induced ERK1/2 phosphorylation [1]: substantial inhibition of ERK1/2 phosphorylation | effect on CP55,940-induced G-protein coupling activity (GTPγS binding) [4]: concentration-dependent inhibition of agonist-induced GTPγS binding

CCc1c(C(=O)NCCc2ccc(N(C)C)cc2)[nH]c2cc(Cl)ccc12 [Compound 21a, N-(4-(Dimethylamino)phenethyl)-3-ethyl-6-chloro-1H-indole-2-carboxamide]
α: binding cooperativity factor [3]: 16.0

CCc1c(C(=O)NCCc2ccc(N(C)C)cc2)[nH]c2cc(F)ccc12 [Compound 21b, N-(4-(Dimethylamino)phenethyl)-3-ethyl-6-fluoro-1H-indole-2-carboxamide]
α: binding cooperativity factor [3]: 22.9

CCc1c(C(=O)NCCc2ccc(N(C)C)cc2)[nH]c2cc(OC)ccc12 [Compound 21c, N-(4-(Dimethylamino)phenethyl)-3-ethyl-6-methoxy-1H-indole-2-carboxamide]
α: binding cooperativity factor [3]: 6.2

CCc1c(C(=O)NCCc2ccc(N(C)C)cc2)[nH]c2ccc(OC)cc12 [Compound 21d, N-(4-(Dimethylamino)phenethyl)-3-ethyl-5-methoxy-1H-indole-2-carboxamide]
α: binding cooperativity factor [3]: 11.9

CCc1c(C(=O)NCCCc2ccc(N(C)C)cc2)[nH]c2ccc(Cl)cc12 [Compound 26, 5-Chloro-N-(3-(4-(dimethylamino)phenyl)propyl)-3-ethyl-1H-indole-2-carboxamide]
allosteric modulation of orthosteric agonist CP55,940 binding ([3]; result in words): loss of allosteric modulation
